From PubChem
FGF22 binding = binders of human FGF22 protein, primary screen, FGF22 synaptogenesis inhibitor project, biophysical, thermal shift, single point; activity (Tm shift, normalised), % at 9.99 µM; actives 1.5% (n = 340,000); Fibroblast growth factor 22 (Homo sapiens), Q9HCT0; recombinant FGF22 thermal shift, SYPRO orange fluorescence; percent of sucrose octasulfate shift, DMSO zero;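 active = mean Tm shift, scaled 0 neutral to 100 positive control, at about 1.3% or above, every replicate too, limit read from the data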
VLA-4 inh = inhibition in human VLA-4 binding assay, primary screen, VLA-4 allosteric modulator project, MLPCN library, flow cytometry, VLA-4 expressing cells; ligand binding flow cytometry; inhibition, % (about 7 µM as worked out from the volumes in the protocol); Integrin alpha-4 (Homo sapiens), P13612; actives 0.2% (n = 330,000); in the data active = inhibition above about 50%
Granule exo inh = LAMP-1 surface exposure blockers, TALL-104 cells – cell-based, flow cytometry, MLPCN library, primary screen; TALL-104 LAMP-1 surface exposure; cells stimulated with thapsigargin and PMA; inhibition, % at 10 µM; actives 0.66% (n = 360,000); AID 651702, 2012;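 active = inhibition above about 55%, limit read from the data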
DAGLB inhibitor = DAGLB lipase inhibitors, primary screen, biochemical, fluorescence, HTS. Diacylglycerol lipase-beta (Homo sapiens), Q8NCG7. HEK293T DAGLB membrane lysate, EnzChek fluorogenic substrate. inhibition, % at 5.17 µM. actives 0.059% (n = 340,000); in the data active = inhibition above about 34%;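 note: 0% = enzyme with vehicle and 100% = wells lacking enzyme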
MT1-MMP act inh = blockers of MT1-MMP proenzyme processing, primary screen, HT1080 RFP-PRO-GFP cells, GFP/RFP fluorescence; Matrix metalloproteinase-14 (Homo sapiens), P50281; GFP/RFP ratio fluorescence, overnight; percent of plate control window, DMSO zero; GFP/RFP ratio change, % at 20 µM; actives 0.061% (n = 360,000); AID 651647, 2012;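 active = GFP/RFP ratio change of at least 30% with cell ATP level not reduced by more than half and red fluorescence within 50% of control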
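Test system: HT1080 RFP-PRO-GFP cells; Benchmarks: DMSO and RFP-L50D-GFP cell wells; Timing: cells overnight before dosing, compound overnight, 37 °C, 5% CO2; Compound: one 20 µM compound dose with 1% DMSO; Read-out: GFP/RFP fluorescence ratio.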
ABCB6 inh 2 = ABCB6 transporter inhibitors, primary screen, K562-ABCB6 cells, flow cytometry, MLPCN library; actives 0.19% (n = 360,000); ATP-binding cassette sub-family B member 6 (Homo sapiens), Q9NP58; fluorescence ratio to DMSO, % at 10 µM; K562-ABCB6 porphyrin accumulation, 1 h; active compounds read low; AID 602162, 2011;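 active = fluorescence ratio to DMSO below 75%, the collection mean minus 3 SD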;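 note: signal is porphyrin accumulated inside mitochondria; 100% equals median channel fluorescence of DMSO control wells; lower ratio means ABCB6 inhibition with less porphyrin fluorescence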
DAGLB confirm = DAGLB lipase inhibitors, retest, confirmation, biochemical, fluorescence, HEK293T membranes; shares compounds with DAGLB inhibitor; HEK293T DAGLB membrane lysate, EnzChek fluorogenic substrate; inhibition, % at 5.17 µM; actives 73% (n = 190); AID 504445, 2011;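 active = mean inhibition over triplicate wells above a set limit taken from the primary lipase screen, cut at about 34% in these data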;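 note: 0% = DAGLB with DMSO and 100% = wells lacking DAGLB enzyme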
* marks the source's active call; other numbers are inactive results; · = no result given. The list is not random: actives were taken first. Their share in the collection is about 2%.

SMILES	FGF22 binding	VLA-4 inh	Granule exo inh	DAGLB inhibitor	MT1-MMP act inh	ABCB6 inh 2	DAGLB confirm
C[C@@H]1CN([C@@H](C)CO)C(=O)Cc2cc(NC(=O)C3CCCCC3)ccc2O[C@H]1CN(C)S(=O)(=O)c1ccc(F)cc1	0	·	·	·	·	·	·
O=C(NC1CCCC1)[C@@H]1[C@@H](CO)[C@@H]2Cn3c(ccc(-c4cccnc4)c3=O)[C@H]1N2CCc1ccccc1	0	·	·	·	·	·	·
COc1ccc2cc(CN(Cc3ccco3)C(=S)NCC3CCCO3)c(=O)[nH]c2c1 (centres undefined)	0	-10	-7	0	-4	97	·
Cc1coc2c1C(=O)C(=O)c1c-2ccc2c1CCCC2(C)C	0	-8	-2	53*	9	110	58*
Oc1ccccc1N=Nc1nc(-c2ccccc2)c(-c2ccccc2)[nH]1	·	90*	0	38*	10	107	52*
COc1cc(N=Nc2ccc(Br)cc2)cc(C=O)c1O	0	·	105*	38*	29	104	28
O=[N+]([O-])c1ccccc1-c1ccc(C(=S)N2CCCC2)o1	-1	7	3	4	-11	109	·
CCOC(=O)c1cnc2nc(N3CCOCC3)nn2c1N	0	-12	-4	-1	-1	102	·
COc1ccc(C2/C=C\CN(C(=O)c3ccc(C)cc3)[C@H](Cc3ccccc3)C(=O)N2Cc2ccc(F)cc2)cc1 (some centres undefined)	·	11	2	40*	-8	95	39*
CCCNc1ncnc2ccc(Br)cc12	1	·	·	·	·	·	·
N#C/C(=C/c1ccc(O)c(O)c1)C(=O)NCc1ccc(Cl)cc1	0	9	-14	45*	-7	97	24
COc1cc(/C=C2/C(=O)NN(c3ccc(C)c(Cl)c3)C2=O)cc([N+](=O)[O-])c1O	0	10	5	39*	0	123	38*
COc1ccc(S(=O)(=O)N2CCOCC2)cc1N=Nc1sc(N)nc1-c1ccccc1	0	-11	1	56*	18	99	92*
CCc1ccc(-c2cc3c(=O)n(CC(=O)NCCCN4CCC(Cc5ccccc5)CC4)nc(C)n3n2)cc1	0	32	55	1	-11	95	·
CNC[C@@H]1OCCCC[C@@H](C)Oc2ccc(NC(=O)Nc3ccccc3)cc2C(=O)N([C@H](C)CO)C[C@H]1C	0	·	·	·	·	·	·
C[C@H](CO)N1C[C@H](C)[C@H](CN(C)CC2CCCCC2)Oc2c(NC(=O)C3CCCCC3)cccc2C1=O	0	·	·	·	·	·	·
CC(=O)Nc1ccc(C=NNc2ccc(S(=O)(=O)Nc3ccccc3C(=O)O)cc2[N+](=O)[O-])cc1	·	12	0	37*	13	100	56*
O=[N+]([O-])c1cc(Cl)cc(/C=N/NC(=S)Nc2ccc(S(=O)(=O)N3CCOCC3)cc2)c1O	0	7	7	61*	-9	97	73*
O=C(O)c1ccccc1NS(=O)(=O)c1ccc(N/N=C/c2cccc(O)c2O)c([N+](=O)[O-])c1	0	·	-1	42*	19	96	53*
Cc1cc(C)nc(NC(=O)c2ccc(Cl)cc2Cl)n1	0	6	-2	-2	1	98	·
Brc1ccc(N/N=C(/N=Nc2nn[nH]n2)c2ccccc2)cc1	0	-7	2	46*	18	97	78*
